From ChEMBL document CHEMBL4014309, “Development of an Acrylate Derivative Targeting the NLRP3 Inflammasome for the Treatment of Inflammatory Bowel Disease” (J Med Chem, 2017)
Activity calls are given as the source filed them. The calls are words filed in the database; no cut-off is given here.

Experiments:
[1] = Glutathione reactivity assessed as adduct formation of the compound at pH 7.4 and 9
[2] = Cytotoxicity against human THP1 cells assessed as reduction in cell viability after 72 hrs by MTT assay; assay type: cell-based; details: THP-1 cells, read-out: TC50
How it was run: (§1)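 Human THP-1 cells were exposed to 0.1–100 µM for 72 h, and viability was read by MTT. TC50 is the concentration that cuts viability by 50%; percent viable cells at 100 µM is also reported. Mean ± SEM of ≥3 experiments.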

[3] = Cytotoxicity against human THP1 cells assessed as cell viability at 100 uM after 72 hrs by MTT assay; assay type: cell-based; details: THP-1 cells, read-out: Activity; how it was run: as §1
[4] = target: NACHT, LRR and PYD domains-containing protein 3 (Homo sapiens) (UniProt Q96P20); assay: Inhibition of recombinant human NLRP3 ATPase assessed as hydrolysis of ATP at 100 uM preincubated for 15 mins followed by addition of ATP measured after 40 mins by ADP-Glo assay
How it was run: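 Human recombinant NLRP3 (0.105 µg) in 20 mM Tris-HCl pH 7.8, 133 mM NaCl, 20 mM MgCl2, 3 mM KCl, 0.56 mM EDTA, 0.5% DMSO. Compound (100 or 50 µM) was preincubated 15 min at 37 °C, then ATP (250 µM) was added for 40 min at 37 °C. ADP was read by ADP-Glo luminescence. Result is % inhibition vs vehicle; mean ± SEM, ≥3 experiments.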

[5] = target: NACHT, LRR and PYD domains-containing protein 3 (Mus musculus) (UniProt Q8R4B8); assay: Inhibition of NLRP3 inflammasome in LPS-primed C57BL/6 mouse bone marrow derived macrophages assessed as reduction in ATP-induced IL-1beta production at 10 uM preincubated for 1 hr followed by stimulation with ATP measured after 30 mins by ELISA
How it was run: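 C57BL/6 bone marrow macrophages, differentiated with 20% L-cell medium, were primed with LPS (1 µg/mL, 3 h). They were then exposed to compound or vehicle for 1 h and stimulated with ATP (5 mM, 30 min). IL-1β released into the medium was measured by ELISA.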

[6] = target: NACHT, LRR and PYD domains-containing protein 3 (Mus musculus) (UniProt Q8R4B8); assay: Inhibition of NLRP3 in C57BL/6 mouse bone marrow derived macrophages assessed as reduction in LPS-induced IL-1beta gene expression at 10 to 100 uM preincubated for 30 mins followed by LPS stimulation measured after 4 hrs by qRT-PCR analysis
How it was run: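 C57BL/6 bone marrow macrophages, differentiated with 20% L-cell medium, were preincubated with compound for 30 min. They were then left untreated or given LPS (1 ng/mL, 4 h). Tnfa, Il6 and Il1b expression was measured by quantitative RT-PCR as 2^-ΔΔCt.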

Jejunum = assay: Drug metabolism in Sprague-Dawley rat jejunum assessed as 2-(2-chlorobenzyl)acrylic acid level at 12.5 mg as suspension in olive oil measured after 2 hrs by UHPLC-M; assay type: ADME, tissue-based; details: in vivo
Liver = assay: Drug metabolism in Sprague-Dawley rat liver microsomes assessed as formation of 2-(2-chlorobenzyl)acrylic acid at 100 uM up to 2 hrs in absence of NADPH by UHPLC-MS analysis; assay type: ADME, microsome
Rattus norvegicus [7] = assay: Antiinflammatory activity in DNBS-induced Sprague-Dawley rat colitis model assessed as body weight recovery at 12.5 to 50 mg/kg/day, ig administered as suspension in olive oil for 6 days simulatneously with 6 days of DNBS-challenge measured daily during compound dosing; assay type: functional, organism-based
How it was run: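 Colitis was induced with intrarectal DNBS (15 mg in 0.25 mL 50% ethanol). Intragastric treatment ran 6 days from the day of induction: 1 mg/kg/day in 1% methylcellulose, or 12.5–50 mg/kg/day in olive oil. Body weight change (g) was recorded at the end of treatment, mean ± SEM, n = 10.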

Rattus norvegicus [8] = assay: Antiinflammatory activity in DNBS-induced Sprague-Dawley rat colitis model assessed as DNBS-induced decrease in colonic length at 12.5 mg/kg/day, ig administered as suspension in olive oil for 6 days simulatneously with 6 days of DNBS-challenge (reference value: -34.4%); assay type: functional; parameters: scale not given: the % may be the effect or the level left
Rattus norvegicus [9] = assay: Antiinflammatory activity in DNBS-induced Sprague-Dawley rat colitis model assessed as DNBS-induced decrease in colonic length at 25 mg/kg/day, ig administered as suspension in olive oil for 6 days simulatneously with 6 days of DNBS-challenge (reference value: -34.4%); assay type: functional; parameters: scale not given: the % may be the effect or the level left
Rattus norvegicus [10] = assay: Antiinflammatory activity in DNBS-induced Sprague-Dawley rat colitis model assessed as DNBS-induced macroscopic damage score at 12.5 mg/kg/day, ig administered as suspension in olive oil for 6 days simulatneously with 6 days of DNBS-challenge (reference value: 8.6 +/- 0.6); assay type: functional
Rattus norvegicus [11] = assay: Antiinflammatory activity in DNBS-induced Sprague-Dawley rat colitis model assessed as DNBS-induced macroscopic damage score at 50 mg/kg/day, ig administered as suspension in olive oil for 6 days simulatneously with 6 days of DNBS-challenge (reference value: 8.6 +/- 0.6); assay type: functional
Rattus norvegicus [12] = assay: Anti-inflammatory activity in DNBS-induced Sprague-Dawley rat colitis model assessed as reduction in DNBS-induced increase in MPO levels in colon at 12.5 to 50 mg/kg/day, ig for 6 days simulatneously with 6 days of DNBS-challenge by ELISA; assay type: functional, organism-based
How it was run: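 DNBS colitis (15 mg intrarectal in 50% ethanol) was treated by the intragastric route for 6 days from induction (1 mg/kg/day in 1% methylcellulose, or 12.5–50 mg/kg/day in olive oil). Colonic samples (30 mg) were taken adjacent and distal to the necrotic area, homogenized, and assayed for MPO by ELISA. Results are ng MPO per mg tissue, mean ± SEM, n = 10.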

Rattus norvegicus [13] = assay: Anti-inflammatory activity in DNBS-induced Sprague-Dawley rat colitis model assessed as DNBS-induced IL-1beta levels in colon at 25 mg/kg/day, ig for 6 days simulatneously with 6 days of DNBS-challenge by ELISA (reference value: 22.3 +/- 2.9 ng/mg); assay type: functional
[14] = target: NACHT, LRR and PYD domains-containing protein 3 (Mus musculus) (UniProt Q8R4B8); assay: Inhibition of NLRP3 inflammasome in LPS-primed C57BL/6 mouse bone marrow derived macrophages assessed as reduction in ATP-induced pyroptosis at 10 to 100 uM preincubated for 1 hr followed by stimulation with ATP measured after 30 mins by LDH release assay
How it was run: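 Bone marrow macrophages from C57BL/6 mice, differentiated with 20% L-cell medium, primed with LPS (1 µg/mL, 3 h). Test agent or vehicle was added for 1 h, then ATP (5 mM, 30 min) or nigericin (10 µM, 30 min). IL-1β in the medium was measured by ELISA. LDH in the medium was measured colorimetrically as % of total cellular LDH.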

Rattus norvegicus [15] = assay: Toxicity in Sprague-Dawley rat at 50 mg/kg/day, ig; assay type: organism-based; details: in vivo, po
How it was run: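 Rats received intrarectal DNBS (15 mg in 0.25 mL 50% ethanol) or none. Dosing was intragastric for 6 days from induction: compound 12.5–50 mg/kg/day in 0.2 mL olive oil, or dexamethasone 1 mg/kg/day in 0.2 mL 1% methylcellulose. Body weight change was recorded at end; n = 10, mean ± SEM.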

Chain of NACHT, LRR and PYD domains-containing protein 3 (Mus musculus) (Q8R4B8 whole entry, the tested form may be a part): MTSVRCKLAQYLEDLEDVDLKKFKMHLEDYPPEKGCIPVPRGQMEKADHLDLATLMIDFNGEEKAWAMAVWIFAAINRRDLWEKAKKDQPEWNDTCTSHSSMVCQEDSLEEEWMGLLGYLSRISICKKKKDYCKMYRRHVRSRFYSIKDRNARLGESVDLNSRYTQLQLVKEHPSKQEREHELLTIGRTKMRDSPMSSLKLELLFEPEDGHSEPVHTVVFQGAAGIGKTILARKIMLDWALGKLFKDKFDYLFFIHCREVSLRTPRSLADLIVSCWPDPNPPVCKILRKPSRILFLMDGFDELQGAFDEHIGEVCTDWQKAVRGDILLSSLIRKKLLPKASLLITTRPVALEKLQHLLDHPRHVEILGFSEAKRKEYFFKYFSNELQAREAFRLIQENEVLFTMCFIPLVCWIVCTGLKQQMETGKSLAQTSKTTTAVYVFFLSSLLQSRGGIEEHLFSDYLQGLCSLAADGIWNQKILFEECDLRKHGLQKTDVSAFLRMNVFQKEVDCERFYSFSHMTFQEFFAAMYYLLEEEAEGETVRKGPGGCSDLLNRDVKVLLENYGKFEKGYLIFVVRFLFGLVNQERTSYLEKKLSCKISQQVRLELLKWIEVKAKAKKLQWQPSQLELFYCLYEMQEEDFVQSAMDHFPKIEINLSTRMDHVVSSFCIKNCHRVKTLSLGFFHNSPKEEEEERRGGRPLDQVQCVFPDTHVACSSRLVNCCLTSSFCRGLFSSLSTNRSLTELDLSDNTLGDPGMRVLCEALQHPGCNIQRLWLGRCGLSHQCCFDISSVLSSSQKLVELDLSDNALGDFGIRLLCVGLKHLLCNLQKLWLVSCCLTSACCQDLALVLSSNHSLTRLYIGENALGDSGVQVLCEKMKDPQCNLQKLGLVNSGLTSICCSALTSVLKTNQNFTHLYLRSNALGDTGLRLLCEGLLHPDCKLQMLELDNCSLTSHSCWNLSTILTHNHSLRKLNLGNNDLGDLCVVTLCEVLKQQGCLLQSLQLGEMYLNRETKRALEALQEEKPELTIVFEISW
Chain of NACHT, LRR and PYD domains-containing protein 3 (Homo sapiens) (Q96P20 whole entry, the tested form may be a part): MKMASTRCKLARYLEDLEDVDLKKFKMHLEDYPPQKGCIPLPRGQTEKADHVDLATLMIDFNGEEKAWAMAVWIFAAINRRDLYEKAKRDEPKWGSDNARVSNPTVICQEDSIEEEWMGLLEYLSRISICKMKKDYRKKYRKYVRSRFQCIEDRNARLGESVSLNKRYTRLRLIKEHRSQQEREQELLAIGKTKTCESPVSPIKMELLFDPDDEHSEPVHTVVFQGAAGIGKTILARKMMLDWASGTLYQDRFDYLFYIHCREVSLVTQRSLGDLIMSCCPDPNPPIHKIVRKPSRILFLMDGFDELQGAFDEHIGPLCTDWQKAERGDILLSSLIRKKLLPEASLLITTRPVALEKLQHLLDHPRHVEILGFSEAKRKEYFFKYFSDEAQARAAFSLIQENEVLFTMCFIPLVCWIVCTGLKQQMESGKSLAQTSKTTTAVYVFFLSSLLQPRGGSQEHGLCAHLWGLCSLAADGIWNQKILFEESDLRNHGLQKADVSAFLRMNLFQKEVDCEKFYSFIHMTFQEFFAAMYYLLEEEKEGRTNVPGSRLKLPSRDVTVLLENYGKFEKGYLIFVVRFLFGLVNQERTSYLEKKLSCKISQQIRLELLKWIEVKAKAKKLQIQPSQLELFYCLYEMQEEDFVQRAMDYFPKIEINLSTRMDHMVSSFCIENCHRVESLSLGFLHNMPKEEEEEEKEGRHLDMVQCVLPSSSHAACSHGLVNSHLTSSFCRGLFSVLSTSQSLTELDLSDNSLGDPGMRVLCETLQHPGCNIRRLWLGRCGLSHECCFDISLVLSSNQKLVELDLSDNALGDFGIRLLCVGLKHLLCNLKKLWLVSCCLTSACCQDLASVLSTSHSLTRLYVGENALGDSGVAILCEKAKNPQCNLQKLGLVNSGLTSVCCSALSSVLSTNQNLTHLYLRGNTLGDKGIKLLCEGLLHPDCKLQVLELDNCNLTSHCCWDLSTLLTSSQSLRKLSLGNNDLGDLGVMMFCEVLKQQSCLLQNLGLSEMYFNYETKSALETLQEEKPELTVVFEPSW

inhibition [4]: 52% | inhibition [5]: Active | inhibition [6]: Active | Drug metabolism (Jejunum): Metabolite_Detected | Drug metabolism (Liver): Metabolite_Detected | inhibition [14]: Active
SMILES: C=C(Cc1ccccc1Cl)C(=O)OCC
Drug metabolism [1]: Metabolite not detected | CC50 at 72 h [2]: > 100 µM | viability at 72 h, 100 µM [3]: 96.6% | Activity (Rattus norvegicus [7]): Active | Activity (Rattus norvegicus [8]): -19% | Activity (Rattus norvegicus [9]): -13% | Activity_index (Rattus norvegicus [10]): 4.7 | Activity_index (Rattus norvegicus [11]): 2.8 | Activity (Rattus norvegicus [12]): Active | Activity (Rattus norvegicus [13]): 12.8 ng/mg | Activity (Rattus norvegicus [15]): Non-Toxic
